Laboratory results: ChEMBL document CHEMBL1268860, “Revision of the Structures of 1,5-Dihydroxy-3,8-epoxyvalechlorine, Volvaltrate B, and Valeriotetrate C from Valeriana jatamansi and V. officinalis” (J Nat Prod, 2010)

Legend:
Format in all cases: functional, cell-based
Bel-7402 = experiment: Cytotoxicity against human Bel7402 cells after 24 hrs by MTT assay; conditions: Bel-7402, 24 h
Outline: (§1)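 Cell lines from ATCC, seeded at 3000 cells per well and left 24 h before exposure to a range of compound concentrations. After 24 h of exposure, MTT was added and the plates were incubated another 24 h. Viability was read as absorbance at 570 nm, and IC50 values were calculated from these readings. Paclitaxel served as the positive control.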

[1] = Cytotoxicity against human PC3M cells after 24 hrs by MTT assay; conditions: PC-3M; outline: as §1
HCT-8 = experiment: Cytotoxicity against human HCT8 cells after 24 hrs by MTT assay; conditions: HCT-8, 24 h; outline: as §1
A549 = experiment: Cytotoxicity against human A549 cells after 24 hrs by MTT assay; conditions: A549, 24 h; outline: as §1

Row | SMILES | IC50 (Bel-7402) [µM] | IC50 [1] [µM] | IC50 (HCT-8) [µM] | IC50 (A549) [µM]
1 | C=C1[C@H]2O[C@@H](O)[C@@H]3[C@](CCl)(O2)[C@@H](OC(C)=O)C[C@]13O | > 10 | > 10 | > 10 | > 10
2 | C=C1[C@H]2O[C@@H](OCC)[C@@H]3[C@](CCl)(O2)[C@@H](OC(C)=O)C[C@]13O | > 10 | > 10 | > 10 | > 10
3 | C=C1[C@H]2O[C@H](OCC)[C@@H]3[C@](CCl)(O2)[C@@H](OC(C)=O)C[C@]13O | > 10 | > 10 | > 10 | > 10
4 | C=C1[C@H]2O[C@@H](OC)[C@@H]3[C@](CCl)(O2)[C@@H](OC(C)=O)C[C@]13O | > 10 | > 10 | > 10 | > 10
5 | C=C1[C@H]2O[C@H](OC)[C@@H]3[C@](CCl)(O2)[C@@H](OC(C)=O)C[C@]13O | > 10 | > 10 | > 10 | > 10
6 | CC(=O)O[C@H]1C[C@]2(O)C(COC(=O)[C@H](OC(=O)CC(C)C)C(C)C)=CO[C@@H](OC(=O)CC(C)C)[C@@H]2[C@@]1(O)CCl [VOLVALTRATE B] | 6.1 | 2 | 3.2 | 8.5
